From PubChem BioAssay
Hits are enriched below; roughly 2.3% of the tested compounds scored in any of these assays.
PREPL inh: PREPL enzyme inhibitors, primary screen, biochemical, fluorescence polarization. recombinant PREPL, fluorescence polarization activity-based probe. AID 2751, 2010. Prolyl endopeptidase-like (Homo sapiens), Q4J6C6. 320,000 tested, 0.68% active. inhibition, % at 5.96 µM; in the data active means inhibition above about 43%
Fh CTSL1 inh: Fasciola hepatica cathepsin L1 inhibitors, primary screen, counter-screen for PFM18AAP inhibitor project, biochemical, QFRET, fluorogenic peptide substrate. recombinant F. hepatica cathepsin L1, Z-Leu-Arg-MCA fluorescence. AID 1906, 2009. 300,000 tested, 0.49% active. inhibition, % at 5.96 µM;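 active means inhibition above the mean of all tested compounds plus 3 SD, set per screening campaign, cut at about 17% in these data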
UBC13 polyUb: UBC13 polyubiquitin chain formation inhibitors, primary screen, biochemical, TR-FRET, uHTS; 330,000 tested, 0.47% active; Ubiquitin-conjugating enzyme E2 N (Homo sapiens), P61088; inhibition, % at 20 µM; in the data active means inhibition above about 45%, passing the limit was not always enough; inconclusive means no clear call, values can overlap the other calls
PP5 inh: PP5 phosphatase inhibitors, primary screen, biochemical, fluorescence; Serine/threonine-protein phosphatase 5 (Homo sapiens), P53041; inhibition, % at 6.7 µM; purified PP5c, OMFP substrate fluorescence; 320,000 tested, 0.18% active;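 active means inhibition above the campaign's mean inhibition across all tested compounds plus 3 SD, cut at about 9.5% in these data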
PP1 inh: PP1-alpha phosphatase inhibitors, primary screen, counter-screen for PP5 inhibitor project, biochemical, fluorescence, OMFP substrate, single point; purified PP1alpha; Serine/threonine-protein phosphatase PP1-alpha catalytic subunit (Homo sapiens), P62136; inhibition, % at 6.7 µM; 320,000 tested, 0.9% active;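 active means inhibition above the mean inhibition of all tested compounds plus 3 SD, computed separately for each screening campaign, cut at about 15% in these data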
Target sequence (P62136 whole entry, looked up): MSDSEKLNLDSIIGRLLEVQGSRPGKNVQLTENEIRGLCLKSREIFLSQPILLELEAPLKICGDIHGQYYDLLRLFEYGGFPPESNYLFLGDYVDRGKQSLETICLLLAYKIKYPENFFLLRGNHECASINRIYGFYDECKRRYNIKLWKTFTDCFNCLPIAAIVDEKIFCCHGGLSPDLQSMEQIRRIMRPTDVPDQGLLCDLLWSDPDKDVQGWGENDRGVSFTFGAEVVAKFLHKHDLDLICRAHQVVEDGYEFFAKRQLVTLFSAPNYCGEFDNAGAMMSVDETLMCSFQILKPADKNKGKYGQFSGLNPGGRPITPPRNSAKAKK
UCH37 inh: inhibitors of human UCH37 deubiquitinase, primary screen, biochemical, Ub-AMC cleavage, fluorescence; purified proteasome/UCH37; inhibition, % (no concentration beside the values); 330,000 tested, 0.33% active; AID 588478, 2011;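 active means mean inhibition over replicate wells above about 20%, limit read from the data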
Target sequence (Q9Y5K5 whole entry, looked up): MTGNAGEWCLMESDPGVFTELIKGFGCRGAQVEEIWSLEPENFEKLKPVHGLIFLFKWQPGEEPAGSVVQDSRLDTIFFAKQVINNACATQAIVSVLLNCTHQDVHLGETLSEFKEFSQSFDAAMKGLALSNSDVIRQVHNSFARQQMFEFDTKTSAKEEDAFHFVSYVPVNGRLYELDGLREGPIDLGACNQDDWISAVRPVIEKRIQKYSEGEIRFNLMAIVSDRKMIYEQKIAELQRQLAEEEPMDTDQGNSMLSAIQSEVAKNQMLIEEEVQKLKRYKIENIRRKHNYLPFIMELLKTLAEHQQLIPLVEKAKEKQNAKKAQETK
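assay system = human UCH37 enzyme supplied as purified proteasome complex | amount = proteasome at 0.15 nM in the dispensed enzyme solution | schedule = 30 min compound-proteasome preincubation then 25 min substrate reaction, room temperature | measured by = fluorescence, ex 355 nm, em 460 nm | benchmarks = no-proteasome wells (full inhibition) and compound-free wells (no inhibition)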
Numbers stand for hits; 0 = inactive; ? = inconclusive; - = no result shown.

SMILES	PREPL inh	Fh CTSL1 inh	UBC13 polyUb	PP5 inh	PP1 inh	UCH37 inh
NC(=O)NN=Cc1sc(=O)n(-c2ccccc2)c1Cl	-	-	-	-	-	0
O=C(CCN1CCCCC1)NN=Cc1ccc(Br)cc1	-	-	-	-	-	0
Cc1c(C#N)c(NC(=O)CCl)n(Cc2ccc(F)cc2)c1C	0	0	0	0	0	0
CCCCCCCCC(=O)N/N=C/c1ccccn1	0	0	0	0	0	-
O=S(=O)(NN=C/C=C/c1ccccc1)c1ccc(Br)cc1	-	-	-	-	-	0
COc1cccc(NC(=O)c2cc3cccc(OC)c3o/c2=N\O)c1	0	0	0	0	0	-
NC(=O)C(Cc1ccccc1)N1C(=O)c2ccccc2C1=O (stereo not given)	0	18.8	0	0	0	0
CC(=O)N1CCN(S(=O)(=O)c2ccc(S(=O)(=O)NCC(C)C)cc2)CC1	0	0	0	0	15.9	0
CCN(CC)C(=O)C1=C(C)NC(=S)NC1c1cccs1 (stereo not given)	0	0	0	0	0	27
Cc1ccc(-n2c(-c3ccc(Br)cc3)c[n+]3c2CCc2ccc4cccnc4c2-3)cc1	0	0	-	0	25	0
O=C(Cc1csc(N2CCOCC2)n1)NN=Cc1cccc(O)c1	-	-	-	-	-	0
CCCC1Nc2ccc(C(=O)O)cc2C2C=CCC12 (stereo not given)	0	0	-	0	0	0
CN(C)c1ccc(N=Cc2nc(-c3ccccc3)oc2OC(=O)c2cccc(Cl)c2)cc1	0	0	0	0	0	0
Cc1cc(C)c2c(c1)C(=NNC(=O)c1cc(C)oc1C)CCC2	-	-	-	-	-	0
CCOc1ccc(Cl)cc1C=NNC(N)=O	-	-	-	-	-	0
O=C(CSc1nc2ccccc2[nH]1)NN=C/C=C\c1ccccc1[N+](=O)[O-]	-	-	-	-	-	0
CC(C)c1ccc(N(CC(=O)NN=Cc2ccc(OC3CSC3)cc2)S(=O)(=O)c2ccccc2)cc1	-	-	-	-	-	0
O=C(Nc1ccccc1Cl)c1ccccc1Cl	0	0	0	0	0	0
NC(=S)N/N=C1\CCOc2ccc(F)cc21	0	17.8	0	0	0	-
COc1ccc(CN=C(C)c2c(C(F)(F)F)[nH]n(-c3nc4ccccc4s3)c2=O)cc1	0	18	0	0	0	0
CC(C)(C)S(=O)(=O)N1C[C@H]2CC/C=C\C/C(c3ccccc3)=C\2[C@@H]1CCO	-	-	-	-	-	25
O=C(NCCN1CCOCC1)c1ccc2c(c1)N(Cc1ccccc1)C(=O)CS2	0	32	0	0	0	0
CC(=NNc1ccc([N+](=O)[O-])cc1)c1ccc(N)cc1	-	-	-	-	-	0
N#CC1=C(N)NC(SCc2ccc(F)cc2)=C(C#N)C12CCCCC2	0	0	0	0	0	0
CN(C(=O)c1cc2c(=O)n3ccccc3nc2n1C)C1CCCCC1	0	18	0	0	0	0
SMILES	PREPL inh	Fh CTSL1 inh	UBC13 polyUb	PP5 inh	PP1 inh	UCH37 inh
CC1(c2ccc(Cl)cc2)NC(=O)N(CC(=O)Nc2ccc(F)cc2)C1=O (stereo not given)	0	0	0	0	0	0
CCN(CC)S(=O)(=O)c1ccc2c(c1)nc(CCC(=O)Nc1ccc3c(c1)OCO3)n2CC	0	0	0	0	15	0
COc1cc(-c2c(C#N)c(N)nc3[nH]c(=S)[nH]c(=O)c23)ccc1O	0	0	0	0	0	22.6
COc1ccc(NS(=O)(=O)c2cccc(C(=O)N/N=C/c3ccc4c(c3)OCCO4)c2)cc1	0	0	0	0	16.9	-
CC(C)n1nnnc1SCC(=O)NNC(=O)C1CCCCC1	0	27	0	0	0	0
CCOc1ccc(NC(=O)C(=O)NN=Cc2ccc(CNS(=O)(=O)c3ccccc3)o2)cc1	-	-	-	-	-	0
Cc1ccc(S(=O)(=O)Nc2ccc(C(=O)NC3CC3)cc2)cc1	0	0	0	0	0	0
CC(=NNC(=O)c1nn(C)cc1Br)c1cccc(NC(=O)c2ccncc2)c1	-	-	-	-	-	0
CN(C)c1nc(C#N)nc(N(C)C)n1	0	26	0	0	0	0
CCC(Oc1ccc2c(c1)C(=O)CC(C)(C)O2)C(=O)NCCN1CCCCCC1 (stereo not given)	0	37	0	0	0	0
O=C(NCN1C(=O)C2C3C=CC(C3)C2C1=O)Nc1ccccn1 (stereo not given)	0	0	0	0	0	0
O=C(NN=Cc1ccco1)C1CC1	-	-	-	-	-	0
CCOc1cc(CNCCO)cc(Br)c1OCc1ccc(Cl)cc1Cl	0	0	56	0	0	0
Cc1ccc(N(CC(=O)N2CCN(C3CCCCC3)CC2)S(=O)(=O)c2cccnc2)cc1	0	17.5	0	0	0	0
CC(=NNC(=O)Cc1ccccc1Cl)c1cccnc1	-	-	-	-	-	0
Cc1cc(C)n(CC(=O)NN=Cc2ccco2)n1	-	-	-	-	-	0
Cc1ccc(C(=O)NN=Cc2ccc([N+](=O)[O-])o2)cn1	-	-	-	-	-	0
COc1ccc(OC)c(C(=O)COC(=O)CNC(=O)C2CCCCC2)c1	0	33	0	0	0	0
COc1ccc(C2/C(=C(/O)c3cnn(-c4ccccc4)c3C)C(=O)C(=O)N2CCN(C)C)cc1OC (stereo not given)	-	-	-	-	-	0
CC(C)Nc1nc(C#N)nc(NC(C)C)n1	0	57	0	0	0	0
CNc1nc2cc([N+](=O)[O-])c([N+](=O)[O-])cc2nc1NC	0	0	-	0	0	41
C/C=C\C=C/C(=O)Nc1cccc(C2=NOC3(C2)C[C@H](C(N)=O)N(C(=O)CC)C3)c1 (stereo not given in full)	0	0	0	0	0	0
NC(=O)NNC(=S)Nc1cccc2ccccc12	0	91	0	0	0	0
O=C(O)c1ccc(CSc2nnc(COc3ccc(Cl)cc3Cl)o2)cc1	0	40	0	0	0	0
CCN=C1S/C(=C\c2cn(CC(=O)NCc3ccco3)c3ccccc23)C(=O)N1CC	0	0	0	0	15	0
SMILES	PREPL inh	Fh CTSL1 inh	UBC13 polyUb	PP5 inh	PP1 inh	UCH37 inh
OCCCNc1ncnc2sc3c(c12)CCN(Cc1ccccc1)C3	0	32.0	0	0	0	0
CCOc1cc(C=N/N=C2/NC(=O)C(CC(=O)O)S2)ccc1OCc1ccc(Cl)cc1Cl (stereo not given)	-	-	-	-	-	0
CCOC(=O)C(CCC[N+](C)(CC)CC)=NO	-	-	-	-	-	0
COC(=O)C1=C(C)N(Cc2ccccc2)C(=NCCCCO)N[C@H]1c1ccccc1	0	0	0	0	16	0
O=C(COc1ccccc1)NCC(=O)NN=Cc1cc(Br)ccc1OCc1ccccc1	-	-	-	-	-	0
C#CCOCCOCCOCCNc1nc(N2CCN(C(=O)Cn3cc(CCCN=C(N)N)nn3)CC2)nc(N2CCN(C(=O)[C@H]([C@@H](C)CC)n3cc(CCCCN)nn3)CC2)n1	0	0	0	0	0	0
O=C(CSc1nnc(SCc2ccc(Cl)cc2)s1)c1ccc2c(c1)OCO2	0	0	0	0	0	22
